Series [1] deals with Toxoplasma gondii. Nature of the series: Antiparasitic activity against clindamycin-resistant Toxoplasma gondii 4 infected in HFF assessed as reduction of ycf24/UPRT genes copy number ratio at 1 uM treated for 48 hrs after 6 hrs infection followed by reinoculated into fresh HFF monolayers measured after 48 hrs by RT-PCR analysis. Type of series: functional.
Series [2] concerns Toxoplasma gondii. In words: Antiparasitic activity against clindamycin-resistant Toxoplasma gondii 4 infected in HFF assessed as reduction of ycf24/UPRT genes copy number ratio at 1 uM treated for 48 hrs immediately after infection followed by reinoculated into fresh HFF monolayers measured after 48 hrs by RT-PCR analysis. In kind it is functional. An outline of the steps:
(§1)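 Tachyzoites were seeded on confluent HFF in 6-well plates at 2×10^5 per well, in DMEM with 10% FBS and 1% PS at 37 °C, 5% CO2. Harvested tachyzoites were reinoculated into fresh HFF without drug for a second cycle. Parasites were pelleted by centrifugation and the plastid ycf24 to nuclear UPRT copy ratio was read by qPCR (40 cycles, 94 °C 3 s / 60 °C 30 s). At least triplicate.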

Series [3] relates to Toxoplasma gondii. In words: Antiparasitic activity against green fluorescent protein expressing […] deficient Toxoplasma gondii RH infected in HFF assessed as reduction of ycf24/UPRT genes copy number ratio at 1 uM treated for 48 hrs immediately after infection followed by reinoculated into fresh HFF monolayers measured after 48 hrs by RT-PCR analysis. Type of series: functional. An outline of the steps:
as §1

Series [4] relates to Toxoplasma gondii. Nature of the series: Antiparasitic activity against green fluorescent protein expressing hwgprt deficient Toxoplasma gondii RH infected in HFF assessed as reduction of ycf24/UPRT genes copy number ratio at 1 uM treated for 48 hrs after 6 hrs infection followed by reinoculated into fresh HFF monolayers measured after 48 hrs by RT-PCR analysis. Type of series: functional.

Series [5] deals with Toxoplasma gondii. Nature of the series: Antiparasitic activity against clindamycin-resistant Toxoplasma gondii 4 infected in HFF assessed as reduction of ycf24/UPRT genes copy number ratio at 5 uM treated for 48 hrs immediately after infection followed by reinoculated into fresh HFF monolayers measured after 48 hrs by RT-PCR analysis. Type of series: functional, organism-based. The method, boiled down: (§2)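 Tachyzoites were seeded on confluent HFF in 6-well plates at 2×10^5 per well, in DMEM with 10% FBS and 1% PS at 37 °C, 5% CO2. Compound was added together with the parasite inoculum, and cultures ran 48 h. Harvested tachyzoites were reinoculated into fresh HFF without drug for a second cycle. Parasites were pelleted by centrifugation and the plastid ycf24 to nuclear UPRT copy ratio was read by qPCR (40 cycles, 94 °C 3 s / 60 °C 30 s). At least triplicate.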

The subject of series [6] is Toxoplasma gondii. Nature of the series: Antiparasitic activity against green fluorescent protein expressing […] deficient Toxoplasma gondii RH infected in HFF assessed as reduction of ycf24/UPRT genes copy number ratio at 5 uM treated for 48 hrs immediately after infection followed by reinoculated into fresh HFF monolayers measured after 48 hrs by RT-PCR analysis. In kind it is functional, organism-based. The method, boiled down:
as §2

Series [7] has as its system Toxoplasma gondii. In words: Antiparasitic activity against green fluorescent protein expressing […] deficient Toxoplasma gondii RH infected in HFF assessed as reduction of ycf24/UPRT genes copy number ratio at 5 uM treated for 48 hrs after 6 hrs infection followed by reinoculated into fresh HFF monolayers measured after 48 hrs by RT-PCR analysis. In kind it is functional, organism-based. An outline of the steps: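 HFF monolayers infected with RHΔhxgprt (or Clin^R-4) in 6-well plates; after 6 h medium changed and compound present 42 h; at 48 h parasites reinoculated into fresh HFF for 48 h without compound; parasites pelleted at 2,000 rpm 10 min; qPCR (94 °C 20 s, then 40 cycles 94 °C 3 s/60 °C 30 s) plastid ycf24 vs nuclear UPRT copy ratio.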

Series [8] relates to Toxoplasma gondii. Nature of the series: Antiparasitic activity against clindamycin-resistant Toxoplasma gondii 4 infected in HFF assessed as reduction of ycf24/UPRT genes copy number ratio at 5 uM treated for 48 hrs after 6 hrs infection followed by reinoculated into fresh HFF monolayers measured after 48 hrs by RT-PCR analysis. Type of series: functional, organism-based.

In series [9] the test system is Toxoplasma gondii. Nature of the series: Antiparasitic activity against yellow fluorescent protein expressing Toxoplasma gondii 2F-1 treated 6 hrs after infection for 42 hrs followed by reinoculated into fresh HFF monolayers measured after 48 hrs. Type of series: functional, organism-based. The method, boiled down: (§3)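 Two-cycle protocol in HFF at 37 °C, 5% CO2, DMEM with 10% FBS. "0h": compound added with parasites, 48 h. "6h": parasites pre-incubated 6 h, uninvaded parasites removed, fresh medium with compound added, 42 h. Released tachyzoites were then harvested, purified and inoculated into fresh HFF without compound for the 2nd cycle. At least triplicate.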

The test system of series [10] is Toxoplasma gondii. In words: Antiparasitic activity against yellow fluorescent protein expressing Toxoplasma gondii 2F-1 infected in HFF treated 6 hrs after infection measured after 48 hrs. In kind it is functional, organism-based.
Series [11] relates to Toxoplasma gondii. Nature of the series: Antiparasitic activity against yellow fluorescent protein expressing Toxoplasma gondii 2F-1 treated immediately after infection for 48 hrs followed by reinoculated into fresh HFF monolayers measured after 48 hrs. In kind it is functional, organism-based. Particulars: 2F-1, 48 h. The method, boiled down:
as §3

For series [12], the system named is Toxoplasma gondii. In words: Antiparasitic activity against green fluorescent protein expressing […] deficient Toxoplasma gondii RH infected in HFF assessed as decrease in density of parasitophorous vacuoles at 10 uM treated immediately after infection measured after 24 hrs by microscopic analysis. In kind it is functional, organism-based. An outline of the steps: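 GFP T. gondii RHΔhxgprt in HFF, compound (10 μM) added either with the inoculum ("0h") or after 6 h pre-infection and washing ("6h"); vacuoles per microscope field scored at 24 h, at least 20 random fields from each of three experiments.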

For another series, the system named is HFF. In words: Cytotoxicity against HFF after 48 hrs by MTS assay. In kind it is cell-based. The following applies: human. An outline of the steps:
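Low-passage HFF seeded in 96-well plates and incubated 24h at 37 °C, then exposed to varying macrolide concentrations for 2 days; medium replaced with fresh medium plus MTS, 4h at 37 °C, absorbance 490 nm; CC50 = dose reducing viability by 50%.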
A general note: Tetrazolium dyes change colour on reduction, which living cells bring about.

In series [13] the test system is Toxoplasma gondii. Nature of the series: Antiparasitic activity against yellow fluorescent protein expressing Toxoplasma gondii 2F-1 infected in HFF treated immediately after infection measured after 48 hrs. In kind it is functional, organism-based. Particulars: 2F-1, 48 h.
A further series deals with Bacillus subtilis. In words: Antibacterial activity against Bacillus subtilis. Type of series: functional.

Here are results for six molecules from ChEMBL document CHEMBL1772948, “Chemistry and biology of macrolide antiparasitic agents” (J Med Chem, 2011).

Converted amounts (≈) assume the structure as drawn. The source made the active and inactive calls. The rule behind the calls is not given here.

In the case of `CCc1nc(N)nc(N)c1-c1ccc(Cl)cc1` [PYRIMETHAMINE], the Ratio turned out to be 23 in the series on Toxoplasma gondii [1], 27 in the series with Toxoplasma gondii [2], 29 with Toxoplasma gondii [3] and 22 in the series on Toxoplasma gondii [4].
In the case of SPIRAMYCIN, the Ratio in the series with Toxoplasma gondii [5] was determined as 8; in the series on Toxoplasma gondii [6] it was 8; with Toxoplasma gondii [7], 5; in the series with Toxoplasma gondii [8], 3.
Broadly, the IC50 is the concentration that gives 50% inhibition. The CC50 is the concentration giving 50% cytotoxicity. The term MIC denotes the lowest concentration that inhibits growth of the organism. Low readings indicate greater potency, high ones weaker potency. In the case of `CC[C@H]1OC(=O)[C@H](C)[C@@H](O[C@H]2C[C@@](C)(OC)[C@@H](O)[C@H](C)O2)[C@H](C)[C@@H](O[C@@H]2O[C@H](C)C[C@H](N(C)C)[C@H]2O)[C@](C)(O)C[C@@H](C)CN(CCCc2ccccc2)[C@H](C)[C@@H](O)[C@]1(C)O`, the concentration for half-maximal inhibition (IC50) with Toxoplasma gondii [9] was found to be 0.6 µM; with Toxoplasma gondii [10] it was 8 µM; with Toxoplasma gondii [11], 0.6 µM; in the series with Toxoplasma gondii [13], 4 µM. Besides, the outcome in the series on Toxoplasma gondii [12] was Active. Moreover, half-maximal cytotoxicity in the series with HFF (CC50) was put at 33 µM. In the series on Bacillus subtilis, this molecule had an MIC of 0.6 µM (≈ 0.512 µg/mL).
With `CC[C@H]1OC(=O)[C@H](C)[C@@H](O[C@H]2C[C@@](C)(OC)[C@@H](O)[C@H](C)O2)[C@H](C)[C@@H](O[C@@H]2O[C@H](C)C[C@H](N(C)C)[C@H]2O)[C@](C)(O)C[C@@H](C)CN(Cc2ccc(F)cc2)[C@H](C)[C@@H](O)[C@]1(C)O`, the IC50 was determined as 0.7 µM in the series on Toxoplasma gondii [9], 9 µM with Toxoplasma gondii [10], 0.5 µM in the series with Toxoplasma gondii [11] and 6 µM in the series on Toxoplasma gondii [13]. Further, in the series with Toxoplasma gondii [12], the outcome was Active. The same molecule registered a CC50 in the series on HFF of 31 µM. Besides, it took 0.3 µM (≈ 0.253 µg/mL) to inhibit growth against Bacillus subtilis (MIC).
As to `CC[C@H]1OC(=O)[C@H](C)[C@@H](O[C@H]2C[C@@](C)(OC)[C@@H](O)[C@H](C)O2)[C@H](C)[C@@H](O[C@@H]2O[C@H](C)C[C@H](N(C)C)[C@H]2O)[C@](C)(O)C[C@@H](C)CN(Cc2ccc(C)cc2)[C@H](C)[C@@H](O)[C@]1(C)O`, the half-maximal inhibitory concentration (IC50) with Toxoplasma gondii [9] is 0.7 µM; in the series on Toxoplasma gondii [10], 9 µM; in the series on Toxoplasma gondii [11], 0.6 µM; in the series on Toxoplasma gondii [13], 5 µM. For the same molecule, the outcome in the series on Toxoplasma gondii [12] was Active. The molecule also came in with a half-maximal cytotoxic concentration (CC50) in the series with HFF of 38 µM. This molecule also came in with an MIC against Bacillus subtilis of 0.3 µM (≈ 0.252 µg/mL).
Turning to `CC[C@H]1OC(=O)[C@H](C)[C@@H](O[C@H]2C[C@@](C)(OC)[C@@H](O)[C@H](C)O2)[C@H](C)[C@@H](O[C@@H]2O[C@H](C)C[C@H](N(C)C)[C@H]2O)[C@](C)(O)C[C@@H](C)CN(CC2CCCCC2)[C@H](C)[C@@H](O)[C@]1(C)O`, the concentration for half-maximal inhibition (IC50) with Toxoplasma gondii [9] worked out at 0.6 µM; in the series with Toxoplasma gondii [10], 12 µM; in the series on Toxoplasma gondii [11], 0.6 µM; in the series on Toxoplasma gondii [13], 7 µM. The outcome with Toxoplasma gondii [12] was Active. The molecule further displayed a half-maximal cytotoxic concentration (CC50) in the series with HFF of 36 µM. The molecule further had a minimum inhibitory concentration (MIC) in the series with Bacillus subtilis of 0.3 µM (≈ 0.249 µg/mL).
